Measurements pooled from the literature.
Protocols differ between the studies behind these lines.
Action: inhibitor
DPP4: Dipeptidyl peptidase 4 (DPP4, Homo sapiens, UniProt P27487)
CDK9 with cyclin T1: Cyclin-dependent kinase 9, with cyclin T1 (CDK9, Homo sapiens, UniProt P50750)
APOBEC3G: DNA dC->dU-editing enzyme APOBEC-3G (APOBEC3G, Homo sapiens, UniProt Q9HC16)
ACHE: Acetylcholinesterase (ACHE, Homo sapiens, UniProt P22303)

SMILES | target | test | system | conditions | IC50 [µM]
CC(C)[C@H](N)C(=O)N1CCC[C@H]1C(=O)N[C@H](C(=O)N1CCC[C@H]1C(=O)N[C@H](C(=O)O)C(C)C)C(C)C | DPP4 | enzyme activity, absorbance | – | pH 8 | 59.1
CC[C@H]1NC(=O)[C@@H]2CSC(=N2)[C@@H](Cc2ccccc2)N(C)C(=O)[C@@H]2CCCN2C(=O)[C@H](C(C)C)N(C)C(=O)[C@H](Cc2ccccc2)OC(=O)[C@H](C)[C@@H](C)NC(=O)[C@@H]([C@@H](C)O)NC(=O)[C@@H](CC(C)C)N(C)C(=O)[C@@H]2CSC1=N2 | DPP4 | enzyme activity | – | – | 347
COc1c(-c2ccc3c(c2)OCO3)oc2c(ccc3occc32)c1=O | CDK9 with cyclin T1 | enzyme activity, ADP detection | – | – | 38.4
CC[C@H](C)[C@H](N)C(=O)N[C@@H](Cc1c[nH]cn1)C(=O)N[C@@H](CC(C)C)C(=O)N[C@@H](Cc1ccc(O)cc1)C(=O)N[C@@H](Cc1ccc(O)cc1)C(=O)N[C@@H](Cc1ccccc1)C(=O)N[C@@H](CC(=O)O)C(=O)O | APOBEC3G | enzyme activity | – | pH 7.4 | 110
C=CCn1c2cc(OC(=O)CCCCN3CCN(Cc4ccccc4F)CC3)ccc2c2ccnc(C)c21 | ACHE | enzyme activity, Ellman | – | – | 0.15
CC[C@H](C)[C@H](N)C(=O)N1CCC[C@H]1C(=O)N[C@H](C(=O)N1CCC[C@H]1C(=O)N[C@H](C(=O)O)[C@@H](C)CC)C(C)C | DPP4 | enzyme activity, absorbance | – | pH 8 | 57
COc1c(-c2ccccc2)oc2c(ccc3occc32)c1=O | CDK9 with cyclin T1 | enzyme activity, ADP detection | – | – | > 100
CC(C)C[C@@H]1C(=O)N[C@H]([C@@H](C)O)C(=O)N[C@H](C)[C@@H](C)C(=O)O[C@@H](Cc2ccccc2)C(=O)N(C)[C@@H](C(C)C)C(=O)N2CCC[C@H]2C(=O)N(C)[C@H](Cc2ccccc2)C2=N[C@@H](CS2)C(=O)N[C@H](C)C2=N[C@@H](CS2)C(=O)N1C | DPP4 | enzyme activity | – | – | 164
Cc1cc(C)nc(Nc2ncc(C(=O)NCCc3c(C)[nH]c4ccccc34)cn2)c1 | Cytochrome P450 2C8 (CYP2C8, Homo sapiens, UniProt P10632) | enzyme activity | human, liver microsomes | – | 4
CC[C@H](C)[C@H](NC(=O)[C@@H]1CCCN1C(=O)[C@@H](NC(=O)[C@@H]1CCCN1C(=O)[C@@H](N)C(C)C)C(C)C)C(=O)O | DPP4 | enzyme activity, absorbance | – | pH 8 | 103
C=CCn1c2cc(OC(=O)CCCCN3CCN(Cc4cccc(C)c4)CC3)ccc2c2ccnc(C)c21 | ACHE | enzyme activity, Ellman | – | – | 0.0358
CC(C)[C@H](N)C(=O)N1CCC[C@H]1C(=O)N[C@H](C(=O)N1CCC[C@H]1C(=O)N[C@@H](CCC(N)=O)C(=O)O)C(C)C | DPP4 | enzyme activity, absorbance | – | pH 8 | 112
C[C@H]1CN(c2n[nH]c3nc(N[C@H]4CC[C@H](NS(=O)(=O)CCC(F)(F)F)CC4)ncc23)CCO1 | Cyclin-dependent kinase 9 (CDK9, Homo sapiens, UniProt P50750) | cell-free assay, chemoproteomics | – | lysate | > 20
CSCC[C@H](NC(=O)[C@H](Cc1c[nH]cn1)NC(=O)[C@H](Cc1c[nH]cn1)NC(=O)[C@@H](N)CCCCN)C(=O)N[C@@H](Cc1ccc(O)cc1)C(=O)N[C@H](C(=O)N[C@@H](CO)C(=O)NCC(=O)N[C@@H](CCCCN)C(=O)N[C@@H](C)C(=O)N[C@@H](CCCNC(=N)N)C(=O)NCC(=O)N[C@@H](Cc1c[nH]c2ccccc12)C(=O)N[C@@H](Cc1ccccc1)C(=O)O)C(C)C | APOBEC3G | enzyme activity | – | pH 7.4 | 80
